Results from ChEMBL document CHEMBL1129453, “3-amino-3,4-dihydro-2H-1-benzopyran derivatives as 5-HT1A receptor ligands and potential anxiolytic agents. 2. Synthesis and quantitative structure-activity relationship studies of spiro[pyrrolidine- and piperidine-2,3'(2'H)-benzopyrans]” (J Med Chem, 1996).
pIC50: −log10 of the molar value.

Legend:
[1] = biological target: T1, 5-hydroxytryptamine receptor 1A (Rattus norvegicus, UniProt P19327); experiment: Binding affinity to 5-hydroxytryptamine 1A receptor in rat hippocampus membranes,3H-8-OH-DPAT and buspirone for nonspecific binding (NSB); assay type: cell membranes
T1 sequence (P19327 whole entry): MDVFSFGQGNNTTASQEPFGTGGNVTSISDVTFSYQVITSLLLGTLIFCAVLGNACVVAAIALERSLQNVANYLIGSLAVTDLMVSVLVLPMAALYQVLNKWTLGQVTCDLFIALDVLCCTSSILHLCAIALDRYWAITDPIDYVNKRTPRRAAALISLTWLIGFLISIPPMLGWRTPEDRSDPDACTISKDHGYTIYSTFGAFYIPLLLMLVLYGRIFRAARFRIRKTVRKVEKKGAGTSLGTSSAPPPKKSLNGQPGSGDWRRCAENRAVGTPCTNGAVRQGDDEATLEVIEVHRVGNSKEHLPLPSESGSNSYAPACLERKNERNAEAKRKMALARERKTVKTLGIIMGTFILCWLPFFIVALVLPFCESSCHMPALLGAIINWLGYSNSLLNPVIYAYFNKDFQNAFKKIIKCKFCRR

[2] = biological target: T2, 5-hydroxytryptamine receptor 1B (Rattus norvegicus, UniProt P28564); experiment: Binding affinity to 5-HT1B receptors using rat cortex+striatum + globus pallidus,[3H]-5-OH-tryptamine, and serotonin for NSB
Procedure, shortened: (§1)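 Membranes from rat cortex plus striatum plus globus pallidus; [3H]-5-OH-tryptamine as radioligand at roughly its KD; serotonin defines nonspecific binding. Competition binding; IC50 taken as concentration inhibiting 50% of specific binding.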

[3] = Binding affinity to 5-hydroxytryptamine 2 receptor using calf frontal cortex, [3H]- ketanserin, and spiperone for NSB; design: species or system Bos taurus
Procedure, shortened: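 Calf frontal cortex; [3H]ketanserin near its KD; nonspecific binding with spiperone. Competition binding; IC50 = concentration inhibiting 50% of specific binding.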

[4] = biological target: T3, Serotonin 3 receptor (5HT3) (Mus musculus, UniProt Q9JHJ5+P23979); experiment: Displacement of [3H]-BRC 36694 from 5-hydroxytryptamine 3 receptor in NG108-15 cells; assay type: cell-based
T3 sequence (Q9JHJ5 whole entry): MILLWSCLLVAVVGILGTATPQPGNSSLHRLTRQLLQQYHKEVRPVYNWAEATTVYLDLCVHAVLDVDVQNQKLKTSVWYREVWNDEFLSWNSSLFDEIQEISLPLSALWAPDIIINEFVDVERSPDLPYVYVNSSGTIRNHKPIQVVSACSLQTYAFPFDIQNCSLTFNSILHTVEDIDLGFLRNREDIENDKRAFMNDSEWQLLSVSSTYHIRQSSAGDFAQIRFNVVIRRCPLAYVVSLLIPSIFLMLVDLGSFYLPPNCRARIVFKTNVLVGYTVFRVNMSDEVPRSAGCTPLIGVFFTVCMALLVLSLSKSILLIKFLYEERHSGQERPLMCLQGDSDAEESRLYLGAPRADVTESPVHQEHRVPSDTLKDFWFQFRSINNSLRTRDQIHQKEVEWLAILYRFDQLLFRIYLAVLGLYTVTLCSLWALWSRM
T3 sequence (P23979 whole entry): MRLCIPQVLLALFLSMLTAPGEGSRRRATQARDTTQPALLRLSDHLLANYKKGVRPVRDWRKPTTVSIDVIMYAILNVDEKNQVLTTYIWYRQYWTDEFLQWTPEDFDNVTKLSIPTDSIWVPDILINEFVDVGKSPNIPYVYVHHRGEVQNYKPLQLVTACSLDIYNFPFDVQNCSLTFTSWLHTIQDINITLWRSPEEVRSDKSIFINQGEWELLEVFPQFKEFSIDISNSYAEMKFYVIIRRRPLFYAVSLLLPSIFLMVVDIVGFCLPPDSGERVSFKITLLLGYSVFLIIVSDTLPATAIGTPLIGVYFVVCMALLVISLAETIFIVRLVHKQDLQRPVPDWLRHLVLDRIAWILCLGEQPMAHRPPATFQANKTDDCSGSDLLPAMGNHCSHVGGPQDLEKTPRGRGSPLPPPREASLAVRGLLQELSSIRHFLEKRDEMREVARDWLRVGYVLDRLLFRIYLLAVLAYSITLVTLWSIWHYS
Procedure, shortened: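 NG108-15 cells; [3H]-BRC 36694 at approximately its KD; ICS 205930 for nonspecific binding. Competition binding expressed as IC50 against specific binding.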

[5] = biological target: T1, 5-hydroxytryptamine receptor 1A; experiment: Compound was evaluated for binding affinity on 5-hydroxytryptamine 1A receptor in rat hippocampus membranes,3H-8-OH-DPAT and buspirone for nonspecific binding; assay type: cell membranes
Procedure, shortened: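 Rat hippocampal membranes in competition binding against [³H]-8-OH-DPAT, with the radioligand at roughly its KD. […] IC50 was taken as the concentration inhibiting 50% of specific binding.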

D(2) dopamine receptor = D(2) dopamine receptor (Bos taurus, UniProt P20288); experiment: Displacement of [3H]SDZ-205-501 from Dopamine receptor D2 in calf caudate nucleus.
Procedure, shortened: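 Calf caudate nucleus; [3H]SDZ205-501 near its KD; butaclamol for nonspecific binding. Competition binding; IC50 for 50% inhibition of specific binding.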

[6] = Displacement of [3H]raclopride from Dopamine receptor […] of calf striatum; design: species or system Bos taurus
Procedure, shortened: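 Calf striatum; [3H]raclopride at about its KD; haloperidol for nonspecific binding. Competition assay reporting IC50 (50% inhibition of specific binding).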

[7] = biological target: T2, 5-hydroxytryptamine receptor 1B; experiment: Compound was evaluated for binding affinity on 5-HT1B receptors using rat cortex+striatum+ globus pallidus,[ 3H]-5-OH-tryptamine, and serotonin for NSB.; assay type: tissue-based; procedure, shortened: as §1
Rattus norvegicus [8] = species on record: Rattus norvegicus; experiment: Effect of enantiomeric compound on adenylate cyclase activity in rat hippocampus at 10e-7 M; assay type: functional
Procedure, shortened: (§2)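 Rat hippocampal membranes incubated 20 min at 30 °C with forskolin 10 μM, [α-32P]ATP 0.1 μM and test compound. Activity measured as conversion to [32P]cAMP (nM/mg protein/20 min), given as % of control. Mean ± standard error of three determinations in two experiments; Student's t-test versus 100%, p < 0.05.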

Rattus norvegicus [9] = species on record: Rattus norvegicus; experiment: Effect of compound on Forskolin-Activated Adenylate Cyclase in Rat Hippocampi at 0 M conc; assay type: functional; procedure, shortened: as §2
Rattus norvegicus [10] = species on record: Rattus norvegicus; experiment: Effect of compound on Forskolin-Activated Adenylate Cyclase in Rat Hippocampi at 10e-10 M conc; assay type: functional; procedure, shortened: as §2
Rattus norvegicus [11] = species on record: Rattus norvegicus; experiment: Effect of compound on Forskolin-Activated Adenylate Cyclase in Rat Hippocampi at 10e-6 M conc; assay type: functional; procedure, shortened: as §2
Rattus norvegicus [12] = species on record: Rattus norvegicus; experiment: Effect of compound on Forskolin-Activated Adenylate Cyclase in Rat Hippocampi at 10e-8 M conc (p<0.05); assay type: functional; procedure, shortened: as §2
Rattus norvegicus [13] = species on record: Rattus norvegicus; experiment: Effect of compound on Forskolin-Activated Adenylate Cyclase in Rat Hippocampi at 10e-9 M conc; assay type: functional; procedure, shortened: as §2
Rattus norvegicus [14] = species on record: Rattus norvegicus; experiment: Effects of enantiomeric compound on adenylate cyclase activity in rat hippocampus; assay type: functional; procedure, shortened: as §2
Rattus norvegicus [15] = species on record: Rattus norvegicus; experiment: Effects of enantiomeric compound on adenylate cyclase activity in rat hippocampus at 1 micro M conc; assay type: functional; procedure, shortened: as §2
Rattus norvegicus [16] = species on record: Rattus norvegicus; experiment: Effect of compound on Forskolin-Activated Adenylate Cyclase in Rat Hippocampi at 10e-7 M conc; assay type: functional; procedure, shortened: as §2
Rattus norvegicus [17] = species on record: Rattus norvegicus; experiment: Effects of enantiomeric compound on adenylate cyclase activity in rat hippocampus at 1 uM; assay type: functional; procedure, shortened: as §2
Rattus norvegicus [18] = species on record: Rattus norvegicus; experiment: Effects of enantiomeric compound on adenylate cyclase activity in rat hippocampus at 10e-5 M; assay type: functional; procedure, shortened: as §2
Rattus norvegicus [19] = species on record: Rattus norvegicus; experiment: Effects of enantiomeric compound on adenylate cyclase activity in rat hippocampus at 10e-6 M; assay type: functional; procedure, shortened: as §2
Rattus norvegicus [20] = species on record: Rattus norvegicus; experiment: Effects of enantiomeric compound on adenylate cyclase activity in rat hippocampus at 10e-7 M; assay type: functional; procedure, shortened: as §2
Rattus norvegicus [21] = species on record: Rattus norvegicus; experiment: Effects of enantiomeric compound on adenylate cyclase activity in rat hippocampus at 10e-8 M; assay type: functional; procedure, shortened: as §2

D(2) dopamine receptor, sequence (P20288 whole entry): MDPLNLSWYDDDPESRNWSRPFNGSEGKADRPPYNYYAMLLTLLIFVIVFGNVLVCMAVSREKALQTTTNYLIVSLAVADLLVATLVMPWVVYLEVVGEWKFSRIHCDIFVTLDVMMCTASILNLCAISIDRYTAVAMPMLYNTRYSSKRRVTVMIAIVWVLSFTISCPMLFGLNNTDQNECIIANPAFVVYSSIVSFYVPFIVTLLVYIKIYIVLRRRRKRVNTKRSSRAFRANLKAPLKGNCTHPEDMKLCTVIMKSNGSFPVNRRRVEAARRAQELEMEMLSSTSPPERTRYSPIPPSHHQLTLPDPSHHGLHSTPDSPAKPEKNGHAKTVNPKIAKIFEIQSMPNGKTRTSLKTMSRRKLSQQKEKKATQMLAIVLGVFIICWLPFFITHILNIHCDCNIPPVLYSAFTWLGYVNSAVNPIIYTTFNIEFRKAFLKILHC
T2 sequence (P28564 whole entry): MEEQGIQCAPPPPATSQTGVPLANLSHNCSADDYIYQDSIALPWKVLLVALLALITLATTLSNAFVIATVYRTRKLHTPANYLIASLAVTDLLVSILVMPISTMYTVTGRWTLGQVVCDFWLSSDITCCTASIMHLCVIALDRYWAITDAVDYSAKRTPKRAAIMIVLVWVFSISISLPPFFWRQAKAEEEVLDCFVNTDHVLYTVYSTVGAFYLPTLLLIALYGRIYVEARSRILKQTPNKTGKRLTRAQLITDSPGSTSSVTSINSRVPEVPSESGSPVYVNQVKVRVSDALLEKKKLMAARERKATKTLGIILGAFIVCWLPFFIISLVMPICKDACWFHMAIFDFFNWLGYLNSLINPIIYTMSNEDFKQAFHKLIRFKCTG

SMILES	pIC50 [1]	pIC50 [2]	pIC50 [3]	pIC50 [4]	IC50 [4]	pIC50 (D(2) dopamine receptor)	pIC50 [6]	other results
COc1cccc2c1CC1(CCC(=O)N1)CO2 (stereo not drawn)	5.36	< 5.00	< 4.00	< 4.00				
CCCN1CCCC12COc1cccc(OCCCCN3C(=O)CC4(CCCC4)CC3=O)c1C2 (stereo not drawn)	7.00	5.57	4.17		3.97 µM			
COc1cccc2c1CC1(CCCN1C(C)=O)CO2 (stereo not drawn)	4.09	3.61	< 4.00	< 4.00				
CCCN1CCCC12COc1cccc(O)c1C2 (stereo not drawn)		< 4.00	3.44		7.93 µM	4.15	< 3.00	pIC50 [5]: 7.41
CCCN1CCCC12COc1ccccc1C2 (stereo not drawn)	5.89	< 3.00	3.63		14.5 µM			
O=C1CC2(CCCC2)CC(=O)N1CCCCN1CCCC12COc1ccccc1C2 (stereo not drawn)	6.75	5.42	5.23		12.5 µM			
CCCN1CCCCC12COc1cccc(OC)c1C2 (stereo not drawn)	6.38	4.16	4.38		14.9 µM	4.83	4.00	
COc1cccc2c1CC1(CCCCN1CCCCNS(=O)(=O)c1ccc(C)cc1)CO2 (stereo not drawn)	7.17	4.29	4.68		118 µM	5.37	4.42	
CCCN1C(=O)CCC12COc1cccc(OC)c1C2 (stereo not drawn)	4.85	< 4.00	3.10	< 4.00				
COc1cccc2c1CC1(CCCN1)CO2 (stereo not drawn)	6.53	5.36	4.15		10.2 µM			
CCCN(CCC)C1COc2cccc(OC)c2C1 (stereo not drawn)			4.22					
COc1cccc2c1CC1(CCCCN1CCCCNC(=O)c1ccc(F)cc1)CO2 (stereo not drawn)	7.20		5.08		66.5 µM	5.37	4.42	pIC50 [7]: 4.95
COc1cccc2c1CC1(CCCCN1CCCCN1C(=O)CC3(CCCC3)CC1=O)CO2 (stereo not drawn)	8.06	5.66	5.54		41.4 µM	5.55	4.63	
CCCN1CCCC12COc1cccc(OC)c1C2 (stereo not drawn)	7.13	4.96	3.95		3.59 µM	5.18	3.92	
COc1cccc2c1CC1(CCCN1CCCCN1C(=O)CC3(CCCC3)CC1=O)CO2 (racemic)								Effect (Rattus norvegicus [8]): 80%
COc1cccc2c1CC1(CCCN1CCCCN1C(=O)CC3(CCCC3)CC1=O)CO2 (single isomer, unassigned; (+))	8.17	5.89	6.05		12.1 µM	5.88	4.65	Effect (Rattus norvegicus [9]): 100%; Effect (Rattus norvegicus [10]): 97%; Effect (Rattus norvegicus [11]): 82%; Effect (Rattus norvegicus [12]): 88%; Effect (Rattus norvegicus [13]): 91%; Effect (Rattus norvegicus [14]): 98%; Effect (Rattus norvegicus [15]): 79%; Effect (Rattus norvegicus [16]): 84%
CCCN(CCCCN1C(=O)CC2(CCCC2)CC1=O)C1COc2cccc(OC)c2C1 (single isomer, unassigned; (+))			5.52			7.70		
COc1cccc2c1CC1(CCCN1CCCCN1C(=O)CC3(CCCC3)CC1=O)CO2 (single isomer, unassigned; (-))		4.51	4.86		10.6 µM	4.95	4.63	Effect (Rattus norvegicus [14]): 101%; Effect (Rattus norvegicus [17]): 101%; Effect (Rattus norvegicus [18]): 81%; Effect (Rattus norvegicus [19]): 86%; Effect (Rattus norvegicus [20]): 92%; Effect (Rattus norvegicus [21]): 98%
CCCN(CCCCN1C(=O)CC2(CCCC2)CC1=O)C1COc2cccc(OC)c2C1 (single isomer, unassigned; (-))			5.30					
CCCN(CCCCN1C(=O)CC2(CCCC2)CC1=O)C1COc2cccc(OC)c2C1 (stereo in doubt; 2)			6.00					
COc1cccc2c1CC1(CCCN1CCCCN1C(=O)CC3(CCCC3)CC1=O)CO2 (stereo in doubt; 11a)	7.97	5.42	5.18		30.7 µM			
CCCN(CCC)C1CCc2cccc(O)c2C1 (stereo not drawn) [8-OH-DPAT]			4.31					
O=C1CC2(CCCC2)CC(=O)N1CCCCN1CCN(c2ncccn2)CC1 [BUSPIRONE]			5.00				3.57	
O=C1c2ccccc2S(=O)(=O)N1CCCCN1CCN(c2ncccn2)CC1 [IPSAPIRONE]			5.12					
